Data as given in ChEMBL document CHEMBL4138242, “Synthesis and antibacterial evaluation of novel cationic chalcone derivatives possessing broad spectrum antibacterial activity” (Eur J Med Chem, 2018).
The source made the active and inactive calls.

Experiments:
Staphylococcus aureus [1] = assay: Bactericidal activity against Staphylococcus aureus ATCC 29213 at 6 times MIC after 6 hrs by time-kill assay; assay type: functional, organism-based
Method in brief: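 An overnight culture was diluted 1:10,000 in MHB and grown at 37 °C and 225 rpm for 2 h or 5 h. It was then challenged in tubes at 6× and 8× MIC, with vancomycin (6 µg/mL) as comparator. At intervals, aliquots were pelleted, resuspended in PBS, and tenfold dilutions plated on MHA overnight at 37 °C to give CFU/mL. Biological replicates were run.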

Escherichia coli [2] = assay: Ratio of MIC for Escherichia coli ATCC 25922 after 20 passages to MIC for Escherichia coli ATCC 25922 before 20 passages; assay type: functional, organism-based
Method in brief: (§1)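 The MIC was first measured by broth microdilution. Cells grown at MIC/2 were then carried into a fresh MIC assay after each 24 h, repeated over 20 serial passages. Norfloxacin (S. aureus) and colistin (E. coli) served as control antibiotics. Resistance was defined as a >4-fold rise over the original MIC.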

Staphylococcus aureus [3] = assay: Ratio of MIC for Staphylococcus aureus ATCC 29213 after 20 passages to MIC for Staphylococcus aureus ATCC 29213 before 20 passages; assay type: functional; method in brief: as §1
Staphylococcus aureus [4] = assay: Antibacterial activity against Staphylococcus aureus ATCC 29213 after 16 to 20 hrs by broth microdilution method; assay type: functional
Method in brief: (§2)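 Broth microdilution per CLSI. Bacteria grown 4-6 h (about 10⁸ CFU/mL), then diluted to about 10⁶ CFU/mL. Medium: Mueller-Hinton broth, except Luria-Bertani broth for E. coli. Compounds in sterile water, twofold series 256-0.5 µg/mL, mixed 1:1 with inoculum, 37 °C for 16-20 h. MIC is the lowest concentration without visible growth. Duplicate wells; experiment repeated at least twice.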

Enterococcus faecalis = assay: Antibacterial activity against Enterococcus faecalis ATCC 29212 after 16 to 20 hrs by broth microdilution method; assay type: functional; method in brief: as §2
Escherichia coli [5] = assay: Antibacterial activity against Escherichia coli ATCC 25922 after 16 to 20 hrs by broth microdilution method; assay type: functional; method in brief: as §2
Salmonella enterica = assay: Antibacterial activity against Salmonella enterica ATCC 13076 after 16 to 20 hrs by broth microdilution method; assay type: functional; method in brief: as §2
[6] = Hemolytic activity in sheep RBC after 1 hr; assay type: ADME, cell-based, Ovis aries, Erythrocyte; details: sheep red blood cells (erythrocytes)
Method in brief: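 Sheep red blood cells (150 µL suspension) mixed with 50 µL of compound dilutions (5120-10 µg/mL), 1 h at 37 °C, then centrifuged. Supernatant read at 540 nm. Percent hemolysis calculated relative to RBC-only control (0%) and 0.1% Triton X-100 (100%).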

Staphylococcus aureus [7] = assay: Antibacterial activity against methicillin-resistant Staphylococcus aureus clinical isolate 1105183 cono7 after 16 to 20 hrs by broth microdilution method; assay type: functional
Method in brief: (§3)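 CLSI broth microdilution in Mueller-Hinton broth. A 4-6 h culture was diluted to about 10⁶ CFU/mL and mixed 1:1 with compound dilutions prepared at 256 to 0.5 µg/mL from aqueous stocks. Plates were incubated at 37 °C for 16-20 h and read visually for MIC. Each concentration was run in duplicate, and the experiment was repeated at least twice. Vancomycin and meropenem were comparators.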

Staphylococcus aureus [8] = assay: Antibacterial activity against methicillin-resistant Staphylococcus aureus clinical isolate 20130911034sau after 16 to 20 hrs by broth microdilution method; assay type: functional; method in brief: as §3
Staphylococcus aureus [9] = assay: Antibacterial activity against methicillin-resistant Staphylococcus aureus clinical isolate 0831010 after 16 to 20 hrs by broth microdilution method; assay type: functional; method in brief: as §3
Staphylococcus aureus [10] = assay: Antibacterial activity against methicillin-resistant Staphylococcus aureus clinical isolate 1104060 after 16 to 20 hrs by broth microdilution method; assay type: functional; method in brief: as §3
Staphylococcus aureus [11] = assay: Antibacterial activity against methicillin-resistant Staphylococcus aureus clinical isolate 20131012632sau after 16 to 20 hrs by broth microdilution method; assay type: functional; method in brief: as §3
Staphylococcus aureus [12] = assay: Antibacterial activity against methicillin-resistant Staphylococcus aureus clinical isolate 1207007 after 16 to 20 hrs by broth microdilution method; assay type: functional; method in brief: as §3
Staphylococcus aureus [13] = assay: Antibacterial activity against methicillin-resistant Staphylococcus aureus clinical isolate 1-may after 16 to 20 hrs by broth microdilution method; assay type: functional; method in brief: as §3
Staphylococcus aureus [14] = assay: Antibacterial activity against methicillin-resistant Staphylococcus aureus clinical isolate 0906202 after 16 to 20 hrs by broth microdilution method; assay type: functional; method in brief: as §3
Staphylococcus aureus [15] = assay: Antibacterial activity against methicillin-resistant Staphylococcus aureus clinical isolate 1208143 after 16 to 20 hrs by broth microdilution method; assay type: functional; method in brief: as §3
Klebsiella pneumoniae [16] = assay: Antibacterial activity against drug-resistant carbapenemase producing Klebsiella pneumoniae clinical isolate KP-14-8 after 16 to 20 hrs by broth microdilution method; assay type: functional; method in brief: as §3
Klebsiella pneumoniae [17] = assay: Antibacterial activity against drug-resistant carbapenemase producing Klebsiella pneumoniae clinical isolate KP-13-45 after 16 to 20 hrs by broth microdilution method; assay type: functional; method in brief: as §3
Klebsiella pneumoniae [18] = assay: Antibacterial activity against drug-resistant carbapenemase producing Klebsiella pneumoniae clinical isolate KP-14-3 after 16 to 20 hrs by broth microdilution method; assay type: functional; method in brief: as §3
Klebsiella pneumoniae [19] = assay: Antibacterial activity against drug-resistant carbapenemase producing Klebsiella pneumoniae clinical isolate KP-14-1 after 16 to 20 hrs by broth microdilution method; assay type: functional; method in brief: as §3
Klebsiella pneumoniae [20] = assay: Antibacterial activity against drug-resistant carbapenemase producing Klebsiella pneumoniae clinical isolate KP-14-4 after 16 to 20 hrs by broth microdilution method; assay type: functional; method in brief: as §3
Klebsiella pneumoniae [21] = assay: Antibacterial activity against drug-resistant carbapenemase producing Klebsiella pneumoniae clinical isolate KP-13-54 after 16 to 20 hrs by broth microdilution method; assay type: functional; method in brief: as §3
Klebsiella pneumoniae [22] = assay: Antibacterial activity against drug-resistant carbapenemase producing Klebsiella pneumoniae clinical isolate KP-14-2 after 16 to 20 hrs by broth microdilution method; assay type: functional; method in brief: as §3
Klebsiella pneumoniae [23] = assay: Antibacterial activity against drug-resistant carbapenemase producing Klebsiella pneumoniae clinical isolate EC-13-23 after 16 to 20 hrs by broth microdilution method; assay type: functional; method in brief: as §3
Klebsiella pneumoniae [24] = assay: Antibacterial activity against drug-resistant carbapenemase producing Klebsiella pneumoniae clinical isolate KP-14-5 after 16 to 20 hrs by broth microdilution method; assay type: functional; method in brief: as §3
Klebsiella pneumoniae [25] = assay: Antibacterial activity against drug-resistant carbapenemase producing Klebsiella pneumoniae clinical isolate KP-13-55 after 16 to 20 hrs by broth microdilution method; assay type: functional; method in brief: as §3
Klebsiella pneumoniae [26] = assay: Antibacterial activity against drug-resistant carbapenemase producing Klebsiella pneumoniae clinical isolate KP-14-45 after 16 to 20 hrs by broth microdilution method; assay type: functional; method in brief: as §3
Klebsiella pneumoniae [27] = assay: Antibacterial activity against drug-resistant carbapenemase producing Klebsiella pneumoniae clinical isolate KP-14-18 after 16 to 20 hrs by broth microdilution method; assay type: functional; method in brief: as §3
Escherichia coli [28] = assay: Antibacterial activity against drug-resistant NDM1 producing Escherichia coli clinical isolate EC-13-49 after 16 to 20 hrs by broth microdilution method; assay type: functional; method in brief: as §3
Escherichia coli [29] = assay: Antibacterial activity against drug-resistant NDM1 producing Escherichia coli clinical isolate Ecl-14-58 after 16 to 20 hrs by broth microdilution method; assay type: functional; method in brief: as §3
Escherichia coli [30] = assay: Antibacterial activity against drug-resistant NDM1 producing Escherichia coli clinical isolate KP-13-58 after 16 to 20 hrs by broth microdilution method; assay type: functional; method in brief: as §3
Escherichia coli [31] = assay: Antibacterial activity against drug-resistant NDM1 producing Escherichia coli clinical isolate Ecl-13-62 after 16 to 20 hrs by broth microdilution method; assay type: functional; method in brief: as §3
Escherichia coli [32] = assay: Antibacterial activity against drug-resistant NDM1 producing Escherichia coli clinical isolate EC-14-54 after 16 to 20 hrs by broth microdilution method; assay type: functional; method in brief: as §3
Escherichia coli [33] = assay: Antibacterial activity against drug-resistant NDM1 producing Escherichia coli clinical isolate Ecl-14-59 after 16 to 20 hrs by broth microdilution method; assay type: functional; method in brief: as §3
Escherichia coli [34] = assay: Antibacterial activity against drug-resistant NDM1 producing Escherichia coli clinical isolate EA-14-61 after 16 to 20 hrs by broth microdilution method; assay type: functional; method in brief: as §3
Escherichia coli [35] = assay: Antibacterial activity against drug-resistant NDM1 producing Escherichia coli clinical isolate Ecl-14-56 after 16 to 20 hrs by broth microdilution method; assay type: functional; method in brief: as §3
Escherichia coli [36] = assay: Antibacterial activity against drug-resistant NDM1 producing Escherichia coli clinical isolate 1460 after 16 to 20 hrs by broth microdilution method; assay type: functional; method in brief: as §3
Escherichia coli [37] = assay: Antibacterial activity against drug-resistant NDM1 producing Escherichia coli clinical isolate SM-15-84 after 16 to 20 hrs by broth microdilution method; assay type: functional; method in brief: as §3
Escherichia coli [38] = assay: Antibacterial activity against drug-resistant NDM1 producing Escherichia coli clinical isolate CF-15-61 after 16 to 20 hrs by broth microdilution method; assay type: functional; method in brief: as §3
Escherichia coli [39] = assay: Antibacterial activity against drug-resistant NDM1 producing Escherichia coli clinical isolate CF-13-61 after 16 to 20 hrs by broth microdilution method; assay type: functional; method in brief: as §3
Staphylococcus aureus [40] = assay: Induction of cytoplasmic membrane depolarization in Staphylococcus aureus ATCC 29213 at 10 to 20 ug/ml measured every 2 mins for 12 mins by DiSC35 dye-based fluorescence assay; assay type: functional, organism-based
Method in brief: (§4)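 Mid-log cells (~10⁸ CFU/mL) were suspended in PBS (S. aureus) or HEPES/glucose/KCl with EDTA (E. coli). They were preloaded with DiSC3(5) for 30 min (S. aureus) or 40 min (E. coli), and baseline fluorescence was read for 8 min. Compound was added to 20 µg/mL final, and fluorescence (ex 622/em 670 nm) was read every 2 min for 12 min. Water served as control.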

Escherichia coli [41] = assay: Induction of cytoplasmic membrane depolarization in Escherichia coli ATCC 25922 at 10 to 20 ug/ml measured every 2 mins for 12 mins by DiSC35 dye-based fluorescence assay; assay type: functional, organism-based; method in brief: as §4
Staphylococcus aureus [42] = assay: Induction of inner membrane permeabilization in Staphylococcus aureus ATCC 29213 at 10 to 20 ug/ml measured every 2 mins for 12 mins by propidium iodide staining-based fluorescence assay; assay type: functional, organism-based
Method in brief: (§5)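 Mid-log cells (~10⁸ CFU/mL) were suspended in PBS (S. aureus) or HEPES/glucose/KCl (E. coli). They were preincubated with propidium iodide for 30 min (S. aureus) or 40 min (E. coli), and baseline fluorescence was read for 8 min. Compound was added to 20 µg/mL final, and fluorescence (ex 535/em 617 nm) was read every 2 min for 12 min.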

Escherichia coli [43] = assay: Induction of inner membrane permeabilization in Escherichia coli ATCC 25922 at 10 to 20 ug/ml measured every 2 mins for 12 mins by propidium iodide staining-based fluorescence assay; assay type: functional, organism-based; method in brief: as §5

CN[C@H](CC(C)C)C(=O)N[C@H]1C(=O)N[C@@H](CC(N)=O)C(=O)N[C@H]2C(=O)N[C@H]3C(=O)N[C@H](C(=O)N[C@H](C(=O)O)c4cc(O)cc(O)c4-c4cc3ccc4O)[C@H](O)c3ccc(c(Cl)c3)Oc3cc2cc(c3O[C@@H]2O[C@H](CO)[C@@H](O)[C@H](O)[C@H]2O[C@H]2C[C@](C)(N)[C@H](O)[C@H](C)O2)Oc2ccc(cc2Cl)[C@H]1O
Activity (Staphylococcus aureus [1]): inactive

COLISTIN
Ratio (Escherichia coli [2]): 32

CCn1cc(C(=O)O)c(=O)c2cc(F)c(N3CCNCC3)cc21 [NORFLOXACIN]
Ratio (Staphylococcus aureus [3]): 256

CCCCCCCC[N+](C)(C)CC(=O)Nc1ccc(C(=O)/C=C/c2ccccc2C(F)(F)F)cc1.[Cl-]
MIC (Staphylococcus aureus [4]): 2 µg/mL | MIC (Enterococcus faecalis): 4 µg/mL | MIC (Escherichia coli [5]): 8 µg/mL | MIC (Salmonella enterica): 16 µg/mL | HC50 at 1 h [6]: 136 µg/mL | MIC (Staphylococcus aureus [7]): 1 µg/mL | MIC (Staphylococcus aureus [8]): 0.5 µg/mL | MIC (Staphylococcus aureus [9]): 0.5 µg/mL | MIC (Staphylococcus aureus [10]): 16 µg/mL | MIC (Staphylococcus aureus [11]): 4 µg/mL | MIC (Staphylococcus aureus [12]): 2 µg/mL | MIC (Staphylococcus aureus [13]): 0.5 µg/mL | MIC (Staphylococcus aureus [14]): 1 µg/mL | MIC (Staphylococcus aureus [15]): 1 µg/mL | MIC (Klebsiella pneumoniae [16]): 8 µg/mL | MIC (Klebsiella pneumoniae [17]): 8 µg/mL | MIC (Klebsiella pneumoniae [18]): 8 µg/mL | MIC (Klebsiella pneumoniae [19]): > 128 µg/mL | MIC (Klebsiella pneumoniae [20]): 8 µg/mL | MIC (Klebsiella pneumoniae [21]): 4 µg/mL | MIC (Klebsiella pneumoniae [22]): > 128 µg/mL | MIC (Klebsiella pneumoniae [23]): 4 µg/mL | MIC (Klebsiella pneumoniae [24]): 8 µg/mL | MIC (Klebsiella pneumoniae [25]): 16 µg/mL | MIC (Klebsiella pneumoniae [26]): 8 µg/mL | MIC (Klebsiella pneumoniae [27]): 16 µg/mL | MIC (Escherichia coli [28]): 8 µg/mL | MIC (Escherichia coli [29]): 8 µg/mL | MIC (Escherichia coli [30]): 1 µg/mL | MIC (Escherichia coli [31]): 8 µg/mL | MIC (Escherichia coli [32]): 16 µg/mL | MIC (Escherichia coli [33]): 8 µg/mL | MIC (Escherichia coli [34]): 8 µg/mL | MIC (Escherichia coli [35]): 4 µg/mL | MIC (Escherichia coli [36]): 8 µg/mL | MIC (Escherichia coli [37]): 128 µg/mL | MIC (Escherichia coli [38]): 4 µg/mL | MIC (Escherichia coli [39]): 4 µg/mL | Activity (Staphylococcus aureus [40]): Active | Activity (Escherichia coli [41]): Active | Activity (Staphylococcus aureus [42]): Active | Activity (Escherichia coli [43]): Active
